Only some compounds are listed: those with a hit (about 2% of all), similar ones and a draw of the others.
E-sel inducer = E-selectin induction on HUVECs | P16581 | HUVEC E-selectin immunofluorescence imaging; normalized: neutral wells 0, TNF-alpha wells 100 | activation, % at 7.58 µM | 260,000 compounds, 0.37% hits | AID 686992;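 active means mean E-selectin-positive cell signal at least 10% of the positive control, reached in at least 60% of replicates, without over 20% cell loss; inconclusive means no rule given, readout overlaps actives, possibly toxicity-flagged; inactive means the rest, including those meeting only one limit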
Target sequence (P16581 whole entry, looked up): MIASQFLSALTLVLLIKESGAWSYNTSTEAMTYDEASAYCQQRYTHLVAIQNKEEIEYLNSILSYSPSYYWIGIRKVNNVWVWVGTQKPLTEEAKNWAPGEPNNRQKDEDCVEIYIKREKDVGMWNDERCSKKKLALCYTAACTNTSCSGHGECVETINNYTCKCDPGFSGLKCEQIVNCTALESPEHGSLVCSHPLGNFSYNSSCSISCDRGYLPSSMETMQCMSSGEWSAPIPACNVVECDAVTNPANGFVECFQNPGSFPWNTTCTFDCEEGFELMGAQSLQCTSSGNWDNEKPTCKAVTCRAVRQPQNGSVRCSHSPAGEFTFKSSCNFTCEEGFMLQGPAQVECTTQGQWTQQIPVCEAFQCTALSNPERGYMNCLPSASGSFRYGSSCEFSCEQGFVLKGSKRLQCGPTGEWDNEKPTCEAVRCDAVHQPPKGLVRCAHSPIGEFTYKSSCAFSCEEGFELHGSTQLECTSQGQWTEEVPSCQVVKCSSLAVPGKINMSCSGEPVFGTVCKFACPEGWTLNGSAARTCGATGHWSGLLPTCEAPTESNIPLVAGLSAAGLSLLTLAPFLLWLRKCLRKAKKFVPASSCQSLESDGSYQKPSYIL
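Assay system: HUVEC, human umbilical vein endothelial cells / Amount: 3,000 HUVEC/well / Controls: TNF-alpha positive control, DMSO neutral control / Compound dosing: single concentration / Medium: EGM-2 over gelatin coat / Evaluation: percent E-selectin-positive cells / Signal: immunofluorescence imaging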
S100A4 inh HTS = inhibitors of human S100A4 binding to myosin IIA peptide; P26447; S100A4/TAMRA-MyoIIA peptide fluorescence polarization; inhibition, % at 10.7 µM; 360,000 compounds, 0.14% hits;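 active means mean inhibition of at least 70% across replicates, with every replicate also reaching that level; inconclusive means mean inhibition reaches 70% but some replicates fall short; inactive means mean inhibition below 70%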
Target sequence (P26447 whole entry, looked up): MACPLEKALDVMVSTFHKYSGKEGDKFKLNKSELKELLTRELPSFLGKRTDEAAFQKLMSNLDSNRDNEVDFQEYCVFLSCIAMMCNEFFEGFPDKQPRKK
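Test system – S100A4 monomer (human) · Compound – single-point compound testing · Schedule – 5 min incubation before reading · Probe or stimulus – TAMRA-labelled myosin IIA heavy-chain peptide probe, 5 nM · Benchmarks – neutral control DMSO, positive control TFP · Medium – Calcium-containing HEPES buffer, pH 7.2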
Xi reactivation = X-chromosome reactivation activator; AID 743238; activation, % at 7.58 µM; XiGFP mouse fibroblasts, % GFP-positive cells imaging, 3 d; cells co-treated with 5-aza-dC sensitizer; scaled so ellipticine positive control = 100%; 360,000 compounds, 0.055% hits;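 active means mean normalized replicate activation at least 10% and every replicate at or above 10%; inconclusive means only one of the two criteria met; inactive means mean below 10% and not all replicates reach 10%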;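 further: 0% = median of on-plate neutral control wells and 100% = ellipticine 6 µM median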
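System: SV40-immortalized XiGFP fibroblast cells, line 68-5-11 / Incubation: 3-day compound exposure, then 15 min fixation at room temperature / Compound: single concentration per compound, delivered by pin transfer / Buffer or medium: DMEM plus 5-aza-dC sensitizer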
DENV2 CPE rescue = protects cells from dengue virus 2 cytopathic effect. DENV2-infected cells, cytopathic effect rescue, plate reader. CPE inhibition, % at 9.99 µM. 350,000 compounds, 1.7% hits; in the data active means CPE inhibition above about 20%, passing the limit was not always enough; inconclusive means no clear call, values can overlap the other calls; tested in BHK-21 cells;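 further: 0% = median of neutral control wells and 100% = median of positive control wells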
The depositor's hits bear a star; ? = inconclusive; · = not tested or not shown; + = active, no number.

SMILES | E-sel inducer | S100A4 inh HTS | Xi reactivation | DENV2 CPE rescue
O=C(CSc1ncnc2c1oc1ccccc12)Nc1cccc(C(F)(F)F)c1 | 0 | -6 | 0 | 37*
COc1ccc(S(=O)(=O)N(C)C[C@H]2Oc3c(NC(=O)CCCCCC(=O)Nc4ccccc4N)cccc3C(=O)N([C@H](C)CO)C[C@@H]2C)cc1 | 0 | -13 | 0 | 4
O=C(CC(F)(F)F)N1C[C@@H]2[C@H](c3ccccc31)[C@H](CO)N2C(=O)C1CCCC1 | 0 | -9 | 5 | 21*
Cc1noc(C)c1S(=O)(=O)Nc1ccc2c(c1)CC(=O)N([C@H](C)CO)C[C@H](C)[C@H](CN(C)Cc1ccc3c(c1)OCO3)O2 | · | 6 | 0 | 51*
Nc1ccc(N2CCOCC2)cc1C(F)(F)F | 15 | -6 | 0 | -3
CNC[C@@H]1OCCCC[C@H](C)Oc2ccc(NS(=O)(=O)c3ccc(C)cc3)cc2C(=O)N([C@@H](C)CO)C[C@H]1C | 0 | 11 | 0 | -3
O[C@@H]1CN(CC2CCCCC2)[C@@H](c2ccccc2)C[C@H]1n1cc(C2CC2)nn1 | 0 | 1 | 0 | 1
COc1ccc(-n2nc(C(=O)NCc3cc(OC)ccc3OC)c3c4ccccc4n(C)c3c2=O)cc1 | 1 | -2 | 0 | 5
COc1ccc2c3c(n(C)c2c1)[C@H](CO)N(S(=O)(=O)c1cn(C)cn1)CC31CCN(C)CC1 | 0 | -7 | 0 | 32*
CC1(C)Cc2c(cnn2-c2ccc(F)cc2)C(NC(=O)c2ccc(=O)oc2)C1 (stereo not drawn) | 0 | -2 | 0 | 70*
CCCN(Cc1ccco1)S(=O)(=O)c1ccc(OC)c(OC)c1 | 0 | -6 | 1 | 4
CN(c1ccc(C(=O)N2CCOCC2)cc1)S(=O)(=O)c1ccc(Cl)cc1 | 1 | -5 | 0 | 4
CCCS(=O)(=O)N1CCCC(C(=O)NCCc2cccc(C)c2)C1 (stereo not drawn) | 0 | 6 | 0 | 27*
CC12CCC(=O)N1C(C(=O)Nc1nc(-c3ccccc3)cs1)CS2 (stereo not drawn) | 0 | -2 | 0 | 29*
C[C@@H]1CN([C@H](C)CO)S(=O)(=O)c2ccc(-c3cccnc3)cc2O[C@H]1CN(C)C(=O)CC1CC1 | 0 | 2 | -1 | 13
CN(C)c1ccc(/C=C(/C#N)C(=O)NCc2ccccc2)o1 | · | · | 17* | ·
CCCNC(=O)N(C)C[C@@H]1Oc2cc(C#CCC(C)C)ccc2S(=O)(=O)N([C@@H](C)CO)C[C@H]1C | 0 | 6 | -1 | 36*
O=C1C(Cl)=C(Nc2ccc(F)cc2)C(=O)N1CCc1ccccc1 | · | 4 | 0 | -3
COCC#Cc1ccc([C@H]2[C@@H](CO)N3CCCCN(Cc4cccnc4)C[C@@H]23)cc1 | 0 | -19 | 0 | 57*
CCN1/C(=C/C=C/c2oc3ccc(-c4ccccc4)cc3[n+]2CC)Oc2ccc(-c3ccccc3)cc21 | 218* | + | 103* | -3
C[C@H]1CN([C@@H](C)CO)C(=O)c2cccc(NC(=O)C3CCCCC3)c2O[C@@H]1CN(C)Cc1ccc2c(c1)OCO2 | 0 | · | -1 | ·
CO[C@H]1CN(C)C(=O)c2ccc(NC(=O)Nc3ccccc3)cc2OC[C@H](C)NC[C@@H]1C | 0 | -42 | 0 | 32*
C[C@@H]1CN([C@H](C)CO)C(=O)Cc2cc(NC(=O)CCC(F)(F)F)ccc2O[C@@H]1CN(C)C(=O)Nc1cccc2ccccc12 | 0 | 2 | 0 | 30*
C[C@H](O)C#Cc1ccc([C@H]2[C@H](CO)N3CCCCN(CC4CC4)C[C@@H]23)cc1 | 0 | -3 | 0 | -1
CCCCOc1ccc(C(=O)N/N=C/c2ccc(OCCN3CCCCC3)c(OC)c2)cc1 | · | 2 | 0 | 32*
SMILES | E-sel inducer | S100A4 inh HTS | Xi reactivation | DENV2 CPE rescue
O=C(NCCN1CCCC1)[C@H]1N[C@H]2c3ccc(-c4ccccc4)c(=O)n3C[C@H]2[C@@H]1CO | 0 | 1 | 0 | 85*
CCC(=O)Nc1ccc2c(c1)OC[C@@H](C)N(C(=O)c1ccccn1)C[C@@H](C)[C@H](OC)CN(C)C2=O | 0 | -68 | 1 | 26*
COc1cc(/C=N/NC(=O)COc2ccccc2[N+](=O)[O-])ccc1OC(=O)c1ccco1 | · | 41 | 0 | 27*
CO[C@@H]1CN(C)C(=O)c2cc(NC(C)=O)ccc2OC[C@H](C)N(C(=O)CC2CC2)C[C@H]1C | 0 | -3 | 0 | 16
COCCNC(=O)C1CCCN(C(=O)c2cc(C)nn2C(C)(C)C)CC1 (stereo not drawn) | 0 | -14 | 0 | 21*
CCc1c(Cl)nc(N)nc1Nc1ccccc1C | 0 | -3 | 0 | 1
COc1cccc(C2C(=O)c3ccccc3C2=O)c1 | 66* | -2 | 0 | 1
CO[C@@H]1CN(C)C(=O)c2ccc(NC(=O)c3ccccc3)cc2OC[C@@H](C)N(C(=O)CN(C)C)C[C@@H]1C | 1 | -4 | 0 | 8
Cn1c(=O)n(C)c2cc(N3CCOCC3)c(NC(=O)c3ccc(F)cc3)cc21 | · | 4 | 0 | 42*
CCOC(=O)C1C(c2cccc([N+](=O)[O-])c2)C2C(=O)NN=C2CC1(C)O (stereo not drawn) | · | -2 | 0 | -2
Cc1cc(=O)[nH]c(SCC(=O)Nc2ccc(F)c([N+](=O)[O-])c2)n1 | 6 | -2 | 0 | -3
COc1cccc(C#Cc2ccc([C@@H]3[C@@H](CO)N4C(=O)CN(C(=O)c5ccccc5)C[C@H]34)cc2)c1 | 0 | -7 | 0 | -7
CCCc1cn(CC[C@@H]2CC[C@H](NS(=O)(=O)c3ccccc3Cl)[C@@H](CO)O2)nn1 | 0 | 97* | 0 | 2
COCC(=O)N1[C@H](CO)[C@@H](c2ccc(-c3cccc(OC)c3)cc2)C12CN(C(C)=O)C2 | 0 | -8 | 0 | 28*
C[C@H](CO)N1C[C@H](C)[C@@H](CN(C)Cc2ccncc2)Oc2ccc(NC(=O)NC3CCCCC3)cc2C1=O | · | 4 | 1 | 0
Cc1noc(C)c1S(=O)(=O)Nc1ccc2c(c1)C(=O)N([C@@H](C)CO)C[C@@H](C)[C@H](CN(C)Cc1ccc(C(=O)O)cc1)OCCCC[C@H](C)O2 | 0 | -17 | 0 | 24*
CCOC(=O)c1ccc(NC(=O)CN2CCN(C(=O)c3ccco3)CC2)cc1 | 12 | 0 | 0 | 6
C[C@@H]1CN([C@@H](C)CO)C(=O)c2cccc(NS(=O)(=O)c3ccc(Cl)cc3)c2O[C@H]1CN(C)C(=O)Nc1ccc2c(c1)OCO2 | 98* | 1 | 0 | -4
CO[C@@H]1CN(C)C(=O)c2ccc(NC(=O)Nc3c(C)noc3C)cc2OC[C@H](C)N(CCC(F)(F)F)C[C@H]1C | 0 | -24 | 0 | 37*
